Laboratory results from ChEMBL document CHEMBL4673248, “Discovery and Characterization of BAY 1214784, an Orally Available Spiroindoline Derivative Acting as a Potent and Selective Antagonist of the Human Gonadotropin-Releasing Hormone Receptor as Proven in a First-In-Human Study in Postmenopausal Women” (J Med Chem, 2020).
Values after ≈ are worked out from the molar mass of the structure shown. Active and inactive are the calls of the source. No cut-off for these calls is given here. Square brackets hold non-standard residues; d marks the D form. Peptide text beside a SMILES is read from it. dPhe(4-Cl) = N[C@H](Cc1ccc(Cl)cc1)C(=O)O; d2Nal = N[C@H](Cc1ccc2ccccc2c1)C(=O)O; dCit = NC(=O)NCCC[C@@H](N)C(=O)O; d3Pal = N[C@H](Cc1cccnc1)C(=O)O

Experiments:
[1] = Intrinsic clearance in Han Wistar rat hepatocytes at 1 uM measured up to 90 mins by LC/MS/MS analysis; format: ADME, cell-based, Hepatocyte; settings: for CLint scaled at 1 µM: Han Wistar, read-out: CLH (converted)
[2] = biological target: T1, Gonadotropin-releasing hormone receptor (Rattus norvegicus, UniProt P30969); experiment: Antagonist activity at rat GnRH receptor expressed in CHO-K1 cells assessed as inhibition of LHRH-induced response preincubated for 20 mins followed by LHRH addition and measured after 60 mins by TR-FRET assay; format: cell-based
T1 sequence (P30969 whole entry): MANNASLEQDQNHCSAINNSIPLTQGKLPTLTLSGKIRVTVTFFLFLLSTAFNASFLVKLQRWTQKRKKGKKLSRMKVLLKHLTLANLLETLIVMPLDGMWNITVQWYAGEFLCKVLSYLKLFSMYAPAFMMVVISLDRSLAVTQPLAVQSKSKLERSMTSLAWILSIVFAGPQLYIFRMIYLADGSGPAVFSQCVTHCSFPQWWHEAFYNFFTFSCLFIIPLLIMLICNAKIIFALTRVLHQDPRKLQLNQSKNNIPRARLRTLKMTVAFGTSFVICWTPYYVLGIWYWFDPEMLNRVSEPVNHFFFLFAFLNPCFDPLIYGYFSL
In short: (§1)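 Frozen rat-receptor cells: thawed, seeded overnight in serum-containing Ham's F12, Accutase-harvested, resuspended in serum-free medium with IP1-d2, 1 h at 37 °C. 1.0 × 10^4 cells/well, 20 min compound preincubation at rt, then 1× EC80 LHRH or buserelin in HEPES stimulation buffer pH 7.4 for 60 min at 37 °C. Tb-anti-IP1 lysis (1:38), HTRF read 60 min later.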

[3] = biological target: T2, Gonadotropin-releasing hormone receptor (Homo sapiens, UniProt P30968); experiment: Antagonist activity at human GnRH receptor expressed in CHO-K1 cells assessed as inhibition of LHRH-induced response preincubated for 20 mins followed by LHRH addition and measured after 60 mins by TR-FRET assay; format: cell-based
T2 sequence (P30968 whole entry): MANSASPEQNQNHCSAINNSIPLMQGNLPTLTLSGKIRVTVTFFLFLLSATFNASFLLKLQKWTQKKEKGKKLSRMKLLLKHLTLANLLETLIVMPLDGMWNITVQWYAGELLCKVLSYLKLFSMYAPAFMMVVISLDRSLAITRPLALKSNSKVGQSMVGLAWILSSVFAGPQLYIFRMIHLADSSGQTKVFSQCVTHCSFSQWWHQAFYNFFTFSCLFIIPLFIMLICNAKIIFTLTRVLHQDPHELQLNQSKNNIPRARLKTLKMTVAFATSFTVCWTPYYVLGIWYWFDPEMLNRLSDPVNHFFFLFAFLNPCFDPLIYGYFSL

[4] = biological target: T2, Gonadotropin-releasing hormone receptor; experiment: Antagonist activity at human GnRH receptor expressed in CHO-K1 cells assessed as inhibition of buserelin-induced response preincubated for 20 mins followed by buserelin addition and measured after 60 mins by TR-FRET assay; format: cell-based
[5] = Clearance in Wistar rat at 0.5 mg/kg, iv by LC-MS/MS analysis; format: ADME, organism-based; settings: in vivo; for clearance: Wistar
[6] = Half life in Wistar rat at 0.5 mg/kg, iv by LC-MS/MS analysis; format: ADME, organism-based; settings: in vivo
[7] = Oral bioavailability in Wistar rat at 2 mg/kg by LC-MS/MS analysis; format: ADME, organism-based; settings: in vivo
[8] = biological target: Voltage-gated inwardly rectifying potassium channel KCNH2 (Homo sapiens, UniProt Q12809); experiment: Inhibition of human ERG expressed in HEK293 cells assessed as reduction in channel inward tail current by whole cell voltage clamp assay; format: cell-based
Chain of Voltage-gated inwardly rectifying potassium channel KCNH2 (Q12809 whole entry): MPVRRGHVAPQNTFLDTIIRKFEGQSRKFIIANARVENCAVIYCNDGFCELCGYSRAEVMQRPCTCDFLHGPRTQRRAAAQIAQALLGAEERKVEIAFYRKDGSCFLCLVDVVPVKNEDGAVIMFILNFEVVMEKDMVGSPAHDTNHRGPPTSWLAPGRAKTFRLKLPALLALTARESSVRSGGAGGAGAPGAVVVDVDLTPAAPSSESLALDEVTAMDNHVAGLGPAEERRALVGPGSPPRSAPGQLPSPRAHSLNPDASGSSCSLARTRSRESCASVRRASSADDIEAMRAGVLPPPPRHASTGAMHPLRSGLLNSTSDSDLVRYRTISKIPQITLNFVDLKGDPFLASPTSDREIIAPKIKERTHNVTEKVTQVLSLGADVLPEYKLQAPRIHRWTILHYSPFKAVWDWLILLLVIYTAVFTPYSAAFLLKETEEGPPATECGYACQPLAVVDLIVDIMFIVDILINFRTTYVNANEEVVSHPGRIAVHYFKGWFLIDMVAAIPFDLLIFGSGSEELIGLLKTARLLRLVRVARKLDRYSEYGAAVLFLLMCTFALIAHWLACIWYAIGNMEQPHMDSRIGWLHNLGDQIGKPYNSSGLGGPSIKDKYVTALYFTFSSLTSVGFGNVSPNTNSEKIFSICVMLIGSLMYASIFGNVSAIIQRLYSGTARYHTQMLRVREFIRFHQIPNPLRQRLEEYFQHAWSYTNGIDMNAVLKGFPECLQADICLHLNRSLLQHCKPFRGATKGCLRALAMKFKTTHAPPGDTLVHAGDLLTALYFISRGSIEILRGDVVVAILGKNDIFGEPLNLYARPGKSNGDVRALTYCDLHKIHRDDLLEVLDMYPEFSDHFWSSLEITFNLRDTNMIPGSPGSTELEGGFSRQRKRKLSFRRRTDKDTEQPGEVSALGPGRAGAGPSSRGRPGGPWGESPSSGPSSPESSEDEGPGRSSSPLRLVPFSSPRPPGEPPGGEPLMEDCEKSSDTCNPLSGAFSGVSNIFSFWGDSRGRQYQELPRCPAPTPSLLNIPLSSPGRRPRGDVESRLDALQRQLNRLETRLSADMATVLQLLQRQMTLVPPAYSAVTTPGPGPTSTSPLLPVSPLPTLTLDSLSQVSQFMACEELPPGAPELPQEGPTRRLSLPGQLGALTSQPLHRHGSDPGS

Rattus norvegicus [9] = experiment: Suppression of ovariectomized-induced increase in plasma luteinizing hormone level in Wistar Han rat at 30 mg/kg, ip measured after 1 hr relative to control; format: functional
In short: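 Ovariectomized rats given a single intraperitoneal injection at 30 mg/kg. Plasma LH measured 1 h later and compared with vehicle-treated animals.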

[10] = Lipophilicity, log D of the compound in pH 7.5 MeCN/H2O solution by reversed-phase HPLC analysis; format: physicochemical
In short: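 Indirect reversed-phase HPLC at pH 7.5, calibrated with n-alkan-2-ones C3–C16. Compounds applied as 0.67 mM DMSO stocks in MeCN/H2O (1:1).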

[11] = Aqueous solubility of compound at pH 6.5 incubated for 24 hrs under shaking condition by HPLC-MS/MS analysis; format: physicochemical; settings: aqueous solution
In short: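 Compound from 1 mM DMSO solution, pH 6.5 buffer added, shaken 24 h at rt. Filtered, dissolved compound quantified by HPLC-MS/MS.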

Rattus norvegicus [12] = experiment: Suppression of ovariectomized-induced increase in plasma luteinizing hormone level in po dosed Wistar Han rat measured up to 24 hrs; format: functional; settings: time hrs <=24
In short: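 Ovariectomized rats given single oral doses, range 1 to 30 mg/kg. Plasma LH followed over time, with cetrorelix at 0.1 mg/kg sc as reference. ED50 calculated from the dose-response.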

[13] = biological target: T1, Gonadotropin-releasing hormone receptor; experiment: Antagonist activity at rat GnRH receptor expressed in CHO-K1 cells assessed as inhibition of buserelin-induced response preincubated for 20 mins followed by buserelin addition and measured after 60 mins by TR-FRET assay; format: cell-based; in short: as §1
[14] = biological target: T2, Gonadotropin-releasing hormone receptor; experiment: Inhibition of Tag-lite green-labeled agonist binding to terbium fluorophore-labeled human N-terminal SNAP-tag GnRh receptor expressed in HEK293 cells assessed as dissociation constant by TR-FRET assay; format: cell-based
[15] = biological target: T3, Gonadotropin-releasing hormone receptor (Homo sapiens) (UniProt P30968); experiment: Inhibition of Tag-lite green-labeled agonist binding to terbium fluorophore-labeled human N-terminal SNAP-tag GnRh receptor expressed in HEK293 cells assessed as association rate constant by TR-FRET assay; format: cell-based; settings: filed as antagonist
T3 sequence (whole entry): T2 sequence (P30968 whole entry)
In short: (§2)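 Kinetic competition at rt: tracer at 10 nM final with compound, Tb-hGnRH-R cells injected in the reader. TR-FRET read at time zero and every 21 s. Baseline-subtracted traces fitted with the Motulsky–Mahan competitive kinetics model. At least two independent experiments, two replicates each.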

[16] = biological target: T2, Gonadotropin-releasing hormone receptor; experiment: Inhibition of Tag-lite green-labeled agonist binding to terbium fluorophore-labeled human N-terminal SNAP-tag GnRh receptor expressed in HEK293 cells assessed as equilibrium dissociation constant by TR-FRET assay; format: cell-based
Rattus norvegicus [17] = experiment: Suppression of ovariectomized-induced increase in plasma luteinizing hormone level in Wistar Han rat at 0.1 mg/kg, sc measured up to 24 hrs; format: functional, organism-based; settings: time hrs <=24
[18] = biological target: T3, Gonadotropin-releasing hormone receptor (Homo sapiens); experiment: Inhibition of Tag-lite green-labeled agonist binding to terbium fluorophore-labeled human N-terminal SNAP-tag GnRh receptor expressed in HEK293 cells assessed as residence time by TR-FRET assay; format: cell-based; settings: filed as antagonist; in short: as §2
[19] = biological target: T3, Gonadotropin-releasing hormone receptor (Homo sapiens); experiment: Inhibition of Tag-lite green-labeled agonist binding to terbium fluorophore-labeled human N-terminal SNAP-tag GnRh receptor expressed in HEK293 cells assessed as dissociation rate constant by TR-FRET assay; format: cell-based; settings: filed as antagonist; in short: as §2

Question: Which results are given for CC1N(S(=O)(=O)c2ccc(F)cc2)c2ccc(C(=O)NCc3ccccc3Cl)cc2C12CCNCC2 (stereo in doubt)?
Answer: CLint scaled at 1 µM [1]: 33.3 mL/min/kg; IC50 ([2]; cho-k1): 27 nM; IC50 [3]: 99 nM; IC50 [4]: 172 nM; clearance [5]: 23.3 mL/min/kg; half-life [6]: 8.1 h

Question: For O=C(NCc1ncccc1Cl)c1ccc2c(c1)C1(CCS(=O)(=O)CC1)C(C1CC1)N2S(=O)(=O)c1ccc(F)cc1 (stereo in doubt), which CLint scaled at 1 µM [1] is on record?
Answer: Its CLint scaled at 1 µM is 4.17 mL/min/kg.

Question: And the IC50 [2]?
Answer: The IC50 was 40 nM.

Question: What about the IC50 [3] of the same compound?
Answer: Its IC50 is 60 nM.

Question: And the clearance [5]?
Answer: Its clearance is 30 mL/min/kg.

Question: What about the half-life [6] of the same compound?
Answer: The half-life was 2.1 h.

Question: What about the bioavailability [7] of the same compound?
Answer: The bioavailability was 27%.

Question: Which IC50 [2] does the source give for CC1N(S(=O)(=O)c2ccc(F)cc2)c2ccc(C(=O)NCc3ccccc3Cl)cc2C12CCNCC2 (stereo in doubt; 3a) here?
Answer: Its IC50 is 27 nM.

Question: And the IC50 [8]?
Answer: The IC50 was 1100 nM.

Question: And the IC50 ([3]; cho-k1)?
Answer: The IC50 was 99 nM.

Question: And the Activity (Rattus norvegicus [9])?
Answer: Its Activity is 74%.

Question: What about the IC50 ([4]; cho-k1) of the same compound?
Answer: The IC50 was 172 nM.

Question: And the chromatographic logD [10]?
Answer: The chromatographic logD was 2.8.

Question: And the solubility at 24 h [11]?
Answer: The solubility at 24 h was 271 µg/mL (≈ 513 µM).

Question: What about the bioavailability [7] of the same compound?
Answer: Its bioavailability is under 2%.

Question: For O=C(NCc1ncccc1Cl)c1ccc2c(c1)C1(CCS(=O)(=O)CC1)C(C1CC1)N2S(=O)(=O)c1ccc(F)cc1 (stereo in doubt; 4a) [listing 1 of 2 here], which IC50 ([2]; cho-k1) is on record?
Answer: Its IC50 is 40 nM.

Question: What about the IC50 [3] of the same compound?
Answer: The IC50 was 60 nM.

Question: What about the ED50 (Rattus norvegicus [12]) of the same compound?
Answer: Its ED50 is 5.5 mg/kg.

Question: And the chromatographic logD [10]?
Answer: Its chromatographic logD is 3.

Question: With O=C(NCc1ncccc1Cl)c1ccc2c(c1)C1(CCS(=O)(=O)CC1)C(C1CC1)N2S(=O)(=O)c1ccc(F)cc1 (stereo in doubt; 4a) [listing 2 of 2 here] as the compound, how does the Activity (Rattus norvegicus [12]) read?
Answer: Its Activity is “Dose-dependent effect”.

Question: For COc1ccc(S(=O)(=O)N2c3ccc(C(=O)NCc4ccccc4Cl)cc3C3(CCN(C(C)=O)CC3)C2C)cc1 (stereo in doubt; form 2), which CLH ([1]; 1.5 h, 1 µM) is on record?
Answer: The CLH was 46.7 mL/min/kg.

Question: What about the IC50 [2] of the same compound?
Answer: The IC50 was 29 nM.

Question: And the IC50 [3]?
Answer: Its IC50 is 41 nM.

Question: And the IC50 [4]?
Answer: Its IC50 is 99 nM.

Question: And the IC50 [13]?
Answer: Its IC50 is 34 nM.

Question: And the CL ([5]; 0.5 mg/kg)?
Answer: Its CL is 78.3 mL/min/kg.

Question: And the half-life [6]?
Answer: Its half-life is 0.82 h.

Question: What does the source list for CC(=O)N[C@H](Cc1ccc2ccccc2c1)C(=O)N[C@H](Cc1ccc(Cl)cc1)C(=O)N[C@H](Cc1cccnc1)C(=O)N[C@@H](CO)C(=O)N[C@@H](Cc1ccc(O)cc1)C(=O)N[C@H](CCCNC(N)=O)C(=O)N[C@@H](CC(C)C)C(=O)N[C@@H](CCCNC(=N)N)C(=O)N1CCC[C@H]1C(=O)N[C@H](C)C(N)=O [CETRORELIX] (Ac-[d2Nal][dPhe(4-Cl)][d3Pal]SY[dCit]LRP[dA]-NH2)?
Answer: Kd [14]: 0.0017 nM; K [15]: 3.57 10^6/M/s; Kd [16]: 0.135 nM; Activity (Rattus norvegicus [17]): Active; TIME [18]: 0.583 h; K [19]: 1 10^-5/s

Question: Which results are given for COc1cccc(-c2c(C)n(Cc3c(F)cccc3C(F)(F)F)c(=O)n(C[C@H](NCCCC(=O)O)c3ccccc3)c2=O)c1F [ELAGOLIX SODIUM]?
Answer: Kd [14]: 3.21 nM; K [15]: 2.06 10^5/M/s; Kd [16]: 1.19 nM; TIME [18]: 1.27 h; K [19]: 3.3 10^-4/s
